Columns and labels:
Botrytis cinerea = test: Antifungal activity against Botryotinia fuckeliana in cucumber seedlings assessed as reduction in gray mold measured after 4 days by pot test; format: functional
In short: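 Emulsifiable-concentrate formulations were diluted in water and foliar-sprayed to run-off onto cotyledon-stage seedlings. Plants were held 1 day in the greenhouse, then inoculated with agar gel carrying B. cinerea and kept 4 more days at 20°C, humid and dark. Infection degree was scored against untreated controls. pED50 is the negative log of the molar concentration giving 50% control.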

Blumeria graminis = test: Antifungal activity against Blumeria graminis in wheat seedlings assessed as reduction in powdery mildew at 20 degC measured after 10 days by pot test; format: functional

| Structure (SMILES) | pED50 (Botrytis cinerea) | pED50 (Blumeria graminis) |
| --- | --- | --- |
| CC(C)(C)/C(=C/c1ccc(Cl)cc1)C(=O)n1ccnc1 | 4.82 | 5.92 |
| CC(C)(C)/C(=C\c1ccc(Cl)cc1)C(=O)n1ccnc1 | 2.92 | 3.52 |
| CC(C)(C)/C(=C/c1ccccc1)C(=O)n1ccnc1 | 3.4 | 4.17 |
| CC(C)(C)/C(=C/c1ccc(Br)cc1)C(=O)n1ccnc1 | 4.63 | 5.96 |
| CC(C)(C)/C(=C/c1ccc(C(F)(F)F)cc1)C(=O)n1ccnc1 | 3.04 | 4.19 |
| CC(C)(C)/C(=C/c1ccc(C#N)cc1)C(=O)n1ccnc1 | 4.4 | 5.89 |
| Cc1ccc(/C=C(\C(=O)n2ccnc2)C(C)(C)C)cc1 | 3.43 | 3.92 |

Reference: ChEMBL document CHEMBL3046092, “Synthesis and fungicidal activity of 1-(alpha-tert-butylcinnamoyl)imidazoles” (2002)
